Assay [1] has as its system Plasmodium falciparum. Kind of assay: Antiplasmodial activity against chloroquine-resistant Plasmodium falciparum K1 assessed as [3H]hypoxanthine incorporation after 48 hrs by beta-plate liquid scintillation counting. It is filed as functional, organism-based. An outline of the steps: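 K1 strain (chloroquine- and pyrimethamine-resistant) in infected human red blood cells, RPMI 1640 with 5% Albumax, exposed to serial dilutions for 48 h at 37 °C under reduced oxygen. 0.5 µCi [3H]-hypoxanthine then added for a further 24 h. Cells harvested onto glass-fiber filters and counted. CPM expressed as % of untreated controls, IC50 taken from sigmoidal curves. Run in duplicate, repeated once.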

Assay [2] concerns Trypanosoma brucei rhodesiense. Kind of assay: Antitrypanosomal activity against Trypanosoma brucei rhodesiense STIB900 by fluorescence assay. It is filed as functional, organism-based.
In a further assay the test system is L6. Kind of assay: Cytotoxicity against rat L6 cells. It is filed as cell-based. An outline of the steps: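 Rat skeletal myoblasts (L-6) grown in RPMI 1640 with 10% FBS and 2 mM L-glutamine, exposed to serial dilutions 90 to 0.123 µg/mL at 37 °C, 5% CO2. Alamar Blue (resazurin) read-out by fluorescence (ex 536/em 588 nm) as percent of control cultures; IC50 from sigmoidal inhibition curves.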

The next assay concerns Thamnocephalus platyurus. Kind of assay: Cytotoxicity against Thamnocephalus platyurus. Type of assay: functional. An outline of the steps: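 Instar II-III larvae hatched from cysts, tested in multiwell plates at six concentrations from 1 to 100 µM, in triplicate. Value derived by nonlinear regression.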
The next assay deals with MCF7. Kind of assay: Cytotoxicity against human MCF7 cells. Type of assay: cell-based.
Assay [3] has as its system Plasmodium falciparum. Kind of assay: Antiplasmodial activity against Plasmodium falciparum W2. Type of assay: functional, organism-based.

pIC50: −log10 of the molar value. Bounds are passed on as bounds.

One may read the pIC50 as −log10 of the IC50, conventionally taken in molar units. On to `CC[C@H](C)[C@@H]1NC(=O)[C@H]2CSC(=N2)[C@@H]([C@@H](C)CC)NC(=O)c2csc(n2)CNC(=O)[C@H]2N=C1O[C@@H]2C` [AERUCYCLAMIDE A], for which the results for the pIC50 (in the assay on Plasmodium falciparum [1]; in assay [2]; in the assay with L6) were 5.30, 4.25 and less than 3.77, respectively.
The matching figures for `CC[C@H](C)[C@@H]1NC(=O)c2csc(n2)[C@@H]([C@@H](C)CC)NC(=O)c2csc(n2)CNC(=O)[C@H]2N=C1O[C@@H]2C` [AERUCYCLAMIDE B]: 6.15, 4.80 and 3.92.
In general, LC50 refers to the concentration lethal to half of the exposed cells or organisms. Low values mean a more lethal substance, high ones a less lethal substance. Consider `CC[C@H](C)[C@H]1NC(=O)c2coc(n2)[C@H](C(C)C)NC(=O)[C@H]2N=C(O[C@@H]2C)[C@H](C)NC(=O)c2csc1n2` [AERUCYCLAMIDE C], for which the pIC50 is 5.64 in the assay on Plasmodium falciparum [1], 5.04 in assay [2] and 3.97 with L6. The LC50 in the assay on Thamnocephalus platyurus amounted to 70.5 µM.
In the case of `CSCC[C@@H]1NC(=O)c2csc(n2)CNC(=O)[C@H]2N=C(O[C@@H]2C)[C@H](Cc2ccccc2)NC(=O)[C@@H]2CSC1=N2` [AERUCYCLAMIDE D], the values for the pIC50 (in the assay with Plasmodium falciparum [1]; in assay [2]; in the assay on L6) were 5.20, 4.30 and less than 3.82, respectively.
Take `Cc1oc2nc1C(=O)N[C@H](C)c1nc(cs1)C(=O)N[C@H](C(C)C)c1nc(cs1)C(=O)N[C@@H]2C` [VENTURAMIDE A]: the pIC50 with MCF7 is 4.88; in the assay with Plasmodium falciparum [3] it was 5.09.
With `Cc1oc2nc1C(=O)N[C@H]([C@@H](C)O)c1nc(cs1)C(=O)N[C@H](C(C)C)c1nc(cs1)C(=O)N[C@@H]2C` [VENTURAMIDE B], the figures for the pIC50 with MCF7 and with Plasmodium falciparum [3] were less than 4.27 and 5.28, respectively.
